Several values for one entry are separate records, joined by “and”; a condition that tells them apart may be missing. Equal entries are not always repeated.
Columns and labels:
[1] = Effect on […] cell growth expressed as percent number of colonies compared to control at a concentration of 5 uM; assay type: functional, Mus musculus
How it was run: (§1)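 WEHI-3B murine cells grown in methyl cellulose/RPMI colony (clonogenic) assay with compound at a range of concentrations for 5 days in 60-mm dishes. Colonies counted after 5 days and expressed as percentage of untreated control colonies. Mean of three experiments run in triplicate ± SD. IC50 taken from the concentration-response.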

[2] = Compounds were evaluated for antineoplastic activity against […] cells using clonogenic assays.; assay type: functional, cell-based; details: Mus musculus; how it was run: as §1
[3] = Effect on […] cell growth expressed as percent number of colonies compared to control at a concentration of 1.2 uM; assay type: functional, Mus musculus; how it was run: as §1
[4] = Effect on […] cell growth expressed as percent number of colonies compared to control at a concentration of 20 uM; assay type: functional, Mus musculus; how it was run: as §1
[5] = Effect on […] cell growth expressed as percent number of colonies compared to control at a concentration of 10 uM; assay type: functional, Mus musculus; how it was run: as §1
[6] = Effect on […] cell growth expressed as percent number of colonies compared to control at a concentration of 2.5 uM; assay type: functional, Mus musculus; how it was run: as §1
[7] = Effect on […] cell growth expressed as percent number of colonies compared to contro at a concentration of 5 uM; assay type: functional, Mus musculus; how it was run: as §1
[8] = Effect on […] cell growth expressed as percent number of colonies compared to contro at a concentration of 20 uM; assay type: functional, Mus musculus; how it was run: as §1
[9] = Effect on […] cell growth expressed as percent number of colonies compared to contro at a concentration of 2.5 uM; assay type: functional, Mus musculus; how it was run: as §1
[10] = Effect on […] cell growth expressed as percent number of colonies compared to contro at a concentration of 0.6 uM; assay type: functional, cell-based; details: Mus musculus; how it was run: as §1
[11] = Compounds were evaluated for antineoplastic activity against […] cells using clonogenic assays; assay type: functional, cell-based; details: Mus musculus; how it was run: as §1
[12] = Effect on […] cell growth expressed as percent number of colonies compared to contro at a concentration of 1.2 uM; assay type: functional, Mus musculus; how it was run: as §1
[13] = Effect on […] cell growth expressed as percent number of colonies compared to contro at a concentration of 10 uM; assay type: functional, Mus musculus; how it was run: as §1

What does the source list for CCCCCCCCCCCCCCCCOC[C@H](CCP(=O)([O-])OCC[N+](C)(C)C)OC?
Control [1]: 58% and 48%; IC50 [2]: 2500 nM; Control [3]: 95%; Control [4]: 32%; Control [5]: 30%; Control [6]: 88%

For CCCCCCCCCCCCCCCCCCOCC(COP(=O)([O-])OCC[N+](C)(C)C)OC (stereo not drawn) [EDELFOSINE], which Control [7] is on record?
Its Control is 48%.

What about the Control [8] of the same compound?
Its Control is 30%.

What about the Control [9] of the same compound?
The Control was 68%.

What about the percent of control colonies [10] of the same compound?
The percent of control colonies was 105%.

What about the IC50 [11] of the same compound?
Its IC50 is 2500 nM.

What about the Control [12] of the same compound?
Its Control is 91%.

What about the Control [13] of the same compound?
The Control was 36%.

Reference: ChEMBL document CHEMBL1126826, “2'-(Trimethylammonio)ethyl 4-(hexadecyloxy)-3(S)-methoxybutanephosphonate: a novel potent antineoplastic agent” (J Med Chem, 1993)
